Assay results reported in ChEMBL document CHEMBL3808307, “Triazolylthioacetamide: A Valid Scaffold for the Development of New Delhi Metallo-β-Lactmase-1 (NDM-1) Inhibitors” (ACS Med Chem Lett, 2016).
Calls of active or inactive are those of the source. The calls are words filed in the database; no cut-off is given here.

Legend:
[1] = molecular target: Metallo-beta-lactamase type 2 (Bacteroides fragilis) (UniProt P25910); experiment: Inhibition of Bacteroides fragilis CcrA metallo-beta-lactamase up to 10 uM preincubated for 60 min followed by addition of cefazolin as substrate by spectrometry method
Metallo-beta-lactamase type 2 (Bacteroides fragilis), sequence (P25910 whole entry): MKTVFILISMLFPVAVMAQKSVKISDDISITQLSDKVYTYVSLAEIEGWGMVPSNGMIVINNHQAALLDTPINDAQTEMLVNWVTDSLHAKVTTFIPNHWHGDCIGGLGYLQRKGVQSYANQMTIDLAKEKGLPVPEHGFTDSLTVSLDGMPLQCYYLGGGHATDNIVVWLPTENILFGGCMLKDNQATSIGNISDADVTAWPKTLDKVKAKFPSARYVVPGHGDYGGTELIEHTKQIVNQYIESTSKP
Outline: (§1)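 Purified recombinant MβL preincubated with inhibitor for 60 min, then hydrolysis followed by UV spectrometry. Substrate was cefazolin, or imipenem for ImiS, at 26–160 μM. Inhibitor ranged 15 nM to 10 μM. IC50 was the concentration giving a 50% drop in enzyme activity, calculated from kinetic data.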

[2] = tested on: Stenotrophomonas maltophilia; experiment: Inhibition of Stenotrphomonas maltophilia metallo-beta-lactamase L1 up to 10 uM preincubated for 60 min followed by addition of cefazolin as substrate by spectrometry method; outline: as §1
[3] = molecular target: T1, Metallo-beta-lactamase type 2 (Klebsiella pneumoniae, UniProt C7C422); experiment: Inhibition of Klebsiella pneumoniae metallo-beta-lactamase NDM-1 expressed in Escherichia coli BL21(DE3) cells preincubated for 60 min followed by addition of cefazolin as substrate by spectrometry method; outline: as §1
T1 sequence (C7C422 whole entry): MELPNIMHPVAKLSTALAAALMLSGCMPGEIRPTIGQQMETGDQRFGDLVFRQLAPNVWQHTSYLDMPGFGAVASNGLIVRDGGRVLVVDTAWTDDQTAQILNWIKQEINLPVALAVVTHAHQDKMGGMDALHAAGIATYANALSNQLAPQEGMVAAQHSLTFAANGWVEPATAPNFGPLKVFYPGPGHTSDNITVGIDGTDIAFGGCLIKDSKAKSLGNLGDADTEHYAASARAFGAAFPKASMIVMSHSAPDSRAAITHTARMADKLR

[4] = tested on: Aeromonas veronii bv. sobria; experiment: Inhibition of Aeromonas veronii bv. sorbia Metallo-beta-lactamase ImiS up to 10 uM preincubated for 60 min followed by addition of imipenem as substrate by spectrometry method; outline: as §1
[5] = molecular target: T1, Metallo-beta-lactamase type 2; experiment: Mixed type inhibition of Klebsiella pneumoniae metallo-beta-lactamase NDM-1 expressed in Escherichia coli BL21(DE3) cells assessed as hydrolysis of cefazolin preincubated for 60 min followed by addition of cefazolin by Lineweaver-Burk plot analysis
Outline: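 Purified recombinant NDM-1 preincubated with inhibitor for 60 min. Cefazolin hydrolysis was then followed by UV spectrometry, with substrate varied 26–160 μM and inhibitor at 0, 0.25, 0.5 and 1.0 μM. Mode was taken from Lineweaver–Burk plots. Ki came from replots of slope and intercept […].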

SMILES | inhibition [1] | inhibition [2] | IC50 [3] [nM] | inhibition [4] | Ki [5] [nM]
CCCCc1ccc(NC(=O)CSc2nnc(-c3ccccc3N)[nH]2)cc1 | inactive | inactive | 160 | inactive | 490
CCCCc1ccc(NC(=O)CSc2nnc(-c3ccccc3O)[nH]2)cc1 | inactive | inactive | 160 | inactive | –
O=C(CSc1nnc(-c2ccc(O)cc2)[nH]1)Nc1ccccc1Cl | inactive | inactive | 520 | inactive | –
O=C(CSc1nnc(-c2ccccc2O)[nH]1)Nc1ccccc1Cl | inactive | inactive | 980 | inactive | –
Nc1ccccc1-c1nnc(SCC(=O)Nc2ccccc2)[nH]1 | inactive | inactive | 330 | inactive | –
Cc1ccccc1NC(=O)CSc1nnc(-c2ccccc2O)[nH]1 | inactive | inactive | 160 | inactive | –
Nc1ccccc1-c1nnc(SCC(=O)Nc2ccccc2Cl)[nH]1 | inactive | inactive | 610 | inactive | –
CCCCc1ccc(NC(=O)CSc2nnc(-c3ccc(O)cc3)[nH]2)cc1 | inactive | inactive | 480 | inactive | –
O=C(CSc1nnc(-c2ccccc2)[nH]1)Nc1cccc(Cl)c1 | inactive | inactive | 690 | inactive | –
O=C(CSc1nnc(-c2ccccc2)[nH]1)Nc1ccccc1Cl | inactive | inactive | 350 | inactive | –
O=C(CSc1nnc(-c2ccc(O)cc2)[nH]1)Nc1cccc(Cl)c1 | inactive | inactive | 370 | inactive | 630
CCc1ccccc1NC(=O)CSc1nnc(-c2ccc(O)cc2)[nH]1 | inactive | inactive | 1500 | inactive | –
Cc1ccccc1NC(=O)CSc1nnc(-c2ccccc2N)[nH]1 | inactive | inactive | 1900 | inactive | –
CCc1ccccc1NC(=O)CSc1nnc(-c2ccccc2O)[nH]1 | inactive | inactive | 930 | inactive | –
O=C(CSc1nnc(-c2ccccc2O)[nH]1)Nc1cccc(Cl)c1 | inactive | inactive | 160 | inactive | –
O=C(CSc1nnc(-c2ccc(O)cc2)[nH]1)Nc1ccccc1 | inactive | inactive | 1200 | inactive | –
O=C(CSc1nnc(-c2ccccc2O)[nH]1)Nc1ccccc1 | inactive | inactive | 420 | inactive | –
O=C(CSc1nnc(-c2ccccc2)[nH]1)Nc1ccccc1 | inactive | inactive | 170 | inactive | –
CCc1ccccc1NC(=O)CSc1nnc(-c2ccccc2N)[nH]1 | inactive | inactive | 450 | inactive | –
Cc1ccccc1NC(=O)CSc1nnc(-c2ccccc2)[nH]1 | inactive | inactive | 190 | inactive | –
Nc1ccccc1-c1nnc(SCC(=O)Nc2cccc(Cl)c2)[nH]1 | inactive | inactive | 230 | inactive | –
CCCCc1ccc(NC(=O)CSc2nnc(-c3ccccc3)[nH]2)cc1 | inactive | inactive | 150 | inactive | –
CCc1ccccc1NC(=O)CSc1nnc(-c2ccccc2)[nH]1 | inactive | inactive | 990 | inactive | –
Cc1ccccc1NC(=O)CSc1nnc(-c2ccc(O)cc2)[nH]1 | inactive | inactive | 980 | inactive | –
